High-throughput results from PubChem.
CAL PDZ FP-1: blocks peptide binding to human CAL PDZ domain; 330,000 compounds, 0.02% hits; purified CAL PDZ, TMR-peptide fluorescence polarization, 1 h; inhibition, % at 20 µM;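 active = highest replicate inhibition of at least 40%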;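 note: plate controls were DMSO neutral control wells for no effect and unlabeled competitor peptide control wells for full effect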
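material = purified tagged CAL PDZ domain construct (CerCALP) | compound dosing = 20 µM, one dose | times = 1 h at RT | measured by = fluorescence polarization from S- and P-plane intensities, G-factor corrected | read-out = inhibition from polarization loss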
miR122 inh: miR-122 inhibition in Huh7 cells | Huh7 miR-122 Renilla luciferase sensor, 48 h; neutral wells = 0, positive control = 100 | 340,000 compounds, 0.3% hits | AID 602342 | activation (reporter increase), % at 12.5 µM;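 active = mean replicate activation score at least 90 and every replicate individually at or above 90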;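 note: higher luciferase means less miR-122 activity so hits act as miR-122 inhibitors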
CAL PDZ FP-2: inhibitors of human CAL PDZ peptide binding. 300,000 compounds, 0.92% hits. purified CAL PDZ, TMR-peptide fluorescence polarization, 1 h. inhibition, % at 24.9 µM. Q9HD26;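 active = mean inhibition of at least 30% with at least half of replicates also reaching 30%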;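 note: 0% = DMSO neutral control and 100% = excess unlabeled competitor peptide PRC23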
ARNT-TACC3 inh: ARNT/TACC3 interaction disruption. Q9Y6A5. 390,000 compounds, 0.66% hits. AlphaScreen His-ARNT PAS-B/GST-TACC3 binding, luminescence; TACC3 fragment carries E629A point mutation. inhibition, % at 9.99 µM;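 active = mean inhibition of replicates at least 50% and at least half of replicates each reaching 50%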;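 note: 0% = complete ARNT plus TACC3 wells and 100% = ARNT alone without TACC3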
PGC1a acetyl inh: lowers PGC1a acetylation signal in U2OS cells. AlphaScreen anti-acetyl-lysine; with virally co-expressed GCN5 acetyltransferase. inhibition, % at 15.6 µM. 350,000 compounds, 0.17% hits. AID 651687;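 active = every replicate shows inhibition of at least 40%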;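 note: 0% = neutral control wells and 100% = positive control wells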
CFTR F508del cor: correctors of CFTR F508del function in bronchial epithelial cells; CFBE cells, YFP halide quenching; stimulated with forskolin plus potentiator P3; % fluorescence drop versus neutral controls; activity (quench increase), % at 7.58 µM; 350,000 compounds, 0.36% hits; AID 720511;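 active = mean added fluorescence quench of at least 8% versus neutral control, with both replicates also reaching 8%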;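 note: cells transiently co-express mutant CFTR-F508del with the halide-sensitive YFP; corrector assay measuring rescue of mutant channel to the surface after 24 h compound exposure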
Numbers without * were called inactive; / = no result shown; + = active, no number; [ ] = dose if it differs, or a comment. The list is not random: actives were taken first. Their share in the collection is about 1.7%.

SMILES | CAL PDZ FP-1 | miR122 inh | CAL PDZ FP-2 | ARNT-TACC3 inh | PGC1a acetyl inh | CFTR F508del cor
CCCCn1c(SCC(=O)Nc2ccc3c(c2)OCCO3)nnc1C(CC)N(C)C (stereo not given) | -0.9 | / | 2.3 | -0.1 | / | -3.3
Cc1nn(C(C)C(=O)NCc2ccccc2Cl)c(=O)c2c1sc1ccccc12 (stereo not given) | -0.5 | -1.8 | 69.7* | 2.3 | -1.8 | /
COc1ccc(C2N(c3ccc(Cl)cc3)C(=O)C3CCCN32)cc1 (stereo not given) | 0.0 | 1.0 | 3.7 | 29.7* | / | -0.8
CCCNC(=O)C[C@@H]1CC[C@@H]2[C@H](COc3ccc(NC(=O)c4ccccc4)cc3C(=O)N2C)O1 | / | -4.3[16.7 µM] | / | -2.6 | -2.7 | 0.9
CCCCC(NS(=O)(=O)c1ccc(OC)cc1)C(=O)O (stereo not given) | 3.3 | -5.2 | 49.2* | -8.0 | 4.9 | /
Oc1ccccc1C=NCCN=Cc1ccccc1O | 0.2 | -5.0 | -3.7 | 4.1 | -6.5 | -2.9
CN(C(=O)c1ccc(OC2CCN(Cc3ccccn3)CC2)cc1)C1CCCCC1 | -0.6 | 1.0 | -6.3 | -0.6 | 1.1 | 1.6
O=C(NNC(=O)c1ccc[nH]1)c1cccc(C(F)(F)F)c1 | -2.1 | -7.2 | -3.7 | -7.6 | -3.5 | -1.8
CN1CCN(CC(=O)N/N=C/c2ccc(F)c(F)c2)CC1 | -0.1 | 18.0 | -2.5 | -1.9 | -6.7 | /
COCC(=O)Nc1ccc2c(c1)C(=O)N(C)C[C@@H](OC)[C@H](C)CN(C(=O)Cc1ccccn1)[C@@H](C)CO2 | / | / | / | 10.7 | 2.3 | -1.5
COc1ccc(-c2ccc(C3[C@@H]4CN(Cc5cccc(OC)c5)C[C@H]3N4)cc2)cc1 (stereo not given in full) | / | / | / | / | 0.1 | -16.7
CCOC(=O)c1c(C)[nH]c(C)c1C(=O)CN1C(=O)NC2(CCCCCC2)C1=O | -0.4 | -4.3 | 35.1* | / | -8.1 | 0.3
Cn1c(=O)n(C)c2cc(NS(=O)(=O)c3ccc4c(c3)CCCC4)ccc21 | -1.2 | / | / | 3.5 | 0.7 | /
Cn1c(=O)oc2cc(S(=O)(=O)Nc3cccc(C(=O)O)c3)ccc21 | -0.1 | -1.7 | / | -3.3 | / | /
N#CC1=C(N)OC2=C(CCc3ccccc32)C1c1ccccc1Cl (stereo not given) | -0.4 | 18.4 | -2.1 | / | -1.2 | 10.5*
C[C@H](CO)N1C[C@H](C)[C@H](CN(C)Cc2ccc(C(=O)O)cc2)Oc2c(NC(=O)Nc3ccc4c(c3)OCO4)cccc2C1=O | / | -2.2[16.7 µM] | / | -1.3 | 4.6 | -0.6
COc1ccc2c3c([nH]c2c1)[C@@H](CO)N(Cc1nccs1)CC31CN(C(=O)C2CC2)C1 | / | / | / | / | / | -1.6
O=C(COc1ccccc1)NCC(c1ccco1)N1CCN(c2ccc(F)cc2)CC1 (stereo not given) | -2.1 | / | 1.1 | 2.6 | / | 3.5
Cc1ccc(S(=O)(=O)Nc2cc(Cl)c(O)c3ncccc23)cc1 | -4.0 | 11.1 | 1.7 | 47.8* | / | 5.1
COc1ccc(NC(=O)N[C@@H]2CC[C@@H](CCn3cc(-c4ccc(F)cc4)nn3)O[C@@H]2CO)cc1 | / | / | / | -8.0 | 2.1 | 9.2*
Cc1ccc(Cl)cc1N1CCN(C(=O)c2cn(C)c(=O)c3c2c2ccccc2n3C)CC1 | -0.5 | -7.8 | -1.0 | 5.4 | -1.2 | 10.4*
O=C(C[C@H]1CC[C@@H](NS(=O)(=O)c2ccc(F)cc2)[C@@H](CO)O1)NCCc1ccncc1 | / | / | / | -5.8 | -2.4 | 1.2
O=C(NNC(=S)Nc1cccc2ccccc12)c1cccc(Br)c1 | 1.4 | 19.4 | 3.2 | 28.9* | 3.7 | /
O=C(NC(=S)Nc1ccccc1)c1cncc(C#Cc2ccccc2)c1 | 0.3 | / | 45.4* | -5.2 | / | 1.5
CN(C)c1cccc(C(=O)NC2CCCc3ccccc32)c1 (stereo not given) | -1.4 | 3.5 | 59.1* | -0.3 | 2.8 | -3.3
SMILES | CAL PDZ FP-1 | miR122 inh | CAL PDZ FP-2 | ARNT-TACC3 inh | PGC1a acetyl inh | CFTR F508del cor
O=C(C[C@H]1CC[C@@H](NC(=O)C2CCOCC2)[C@@H](CO)O1)Nc1nccs1 | / | / | / | -0.3 | -11.8 | 0.5
COC(=O)c1ccc(NC(=O)CSc2nn3c(=O)c(C)nnc3s2)cc1 | -1.5 | / | -4.4 | 60.4* | / | 1.1
O=CNc1cc(-c2ccc(C(=O)NC3CC3)cc2)cn2c(-c3ccccc3)cnc12 | / | 1.8 | / | / | -13.2 | 13.7*
O=C(NC1CCCCCCC1O)c1ccccc1 (stereo not given) | -1.1 | -11.3 | 1.1 | -6.4 | 57.1* | -1.4
CN(C)c1ccc2c(c1)[C@@H]1C[C@@H](CC(=O)NCc3cc(F)ccc3F)O[C@@H](CO)[C@@H]1O2 | / | 13.5[16.7 µM] | / | 13.1 | 13.1 | -2.2
COc1ccc(C(=O)NCC(=O)OCC(=O)c2cc(OC)c(OC)c(OC)c2)cc1OC | -1.7 | / | -1.3 | / | / | -1.7
Oc1ccccc1C=NCCCCCCN=Cc1ccccc1O | 0.1 | 7.3 | + | 9.0 | -6.0 | 0.6
CCCC#Cc1cnc2c(c1)C(=O)N([C@H](C)CO)C[C@H](C)[C@@H](CN(C)C(=O)C1CCOCC1)O2 | / | -1.4[16.7 µM] | / | -6.0 | 2.5 | 0.2
COc1ccc(OCCC(=O)OCC(=O)NCc2ccc(F)cc2)cc1 | -1.9 | / | 46.5* | -12.0 | -4.1 | 1.2
CNC(=O)c1cn(-c2ccc(Cl)cc2)c(=O)c2ccccc12 | / | / | 47.5* | 0.6 | 5.4 | -0.4
CCNC(=O)C[C@H]1CC[C@@H](NS(=O)(=O)c2ccc(C)cc2)[C@H](CO)O1 | / | / | / | -34.1 | 15.8 | 0.7
COc1cc(C(=O)OCC(=O)N2CCCCC2C)ccc1OCc1c(C)noc1C (stereo not given) | 0.1 | -8.0 | 45.7* | -5.3 | / | 2.8
O=C(CNC(=O)c1ccccc1Cl)N/N=C/c1ccc2c(c1)OCO2 | -2.0 | / | 95.9* | -20.1 | / | 2.4
COC1=C(Br)C(=O)c2nc(C)ccc2C1=O | / | 2.8 | / | / | 2.7 | 1.1
O=C(NNc1cc(N2CCCC2)nc(N2CCCC2)n1)c1ccc([N+](=O)[O-])cc1 | -1.6 | / | 30.0* | 11.5 | / | -6.6
c1ccc(-c2noc(CCC3CCCC3)n2)cc1 | -0.8 | -4.2 | 1.6 | -14.9 | 11.1 | -2.3
Cc1ccc(S(=O)(=O)Nc2ccc3nc(C)sc3c2)c(C)c1 | -0.1 | 80.5 | -0.3 | -5.2 | 6.9 | -1.5
CCOC(=O)c1ccc2[nH]c3c(c2c1)CCCCC3=O | -2.2 | -10.8 | 37.4* | -0.1 | 3.1 | 0.4
